Experimental data published in ChEMBL document CHEMBL3994644, “Discovery of AAT-008, a novel, potent, and selective prostaglandin EP4 receptor antagonist” (Bioorg Med Chem Lett, 2017).
In brackets after ≈: the same amount, converted by molar mass.

Legend:
[1] = Lipophilicity, log D of the compound at pH 7.4; type: physicochemical; conditions: buffer
[2] = Oral bioavailability in Beagle dog at 1 mg/kg; type: ADME, organism-based, Canis lupus familiaris; conditions: in vivo
Outline: (§1)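 Single 1 mg/kg dose given IV or PO to rats, dogs and monkeys. Plasma pharmacokinetic parameters were derived and reported as mean SD, N = 4.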

[3] = molecular target: T1, Prostaglandin E2 receptor EP4 subtype (Rattus norvegicus, UniProt P43114); assay: Antagonist activity at rat recombinant EP4 receptor assessed as inhibition of PGE2-induced cAMP level by cell based assay; type: functional; conditions: read-out: pA2 (converted)
T1 sequence (P43114 whole entry): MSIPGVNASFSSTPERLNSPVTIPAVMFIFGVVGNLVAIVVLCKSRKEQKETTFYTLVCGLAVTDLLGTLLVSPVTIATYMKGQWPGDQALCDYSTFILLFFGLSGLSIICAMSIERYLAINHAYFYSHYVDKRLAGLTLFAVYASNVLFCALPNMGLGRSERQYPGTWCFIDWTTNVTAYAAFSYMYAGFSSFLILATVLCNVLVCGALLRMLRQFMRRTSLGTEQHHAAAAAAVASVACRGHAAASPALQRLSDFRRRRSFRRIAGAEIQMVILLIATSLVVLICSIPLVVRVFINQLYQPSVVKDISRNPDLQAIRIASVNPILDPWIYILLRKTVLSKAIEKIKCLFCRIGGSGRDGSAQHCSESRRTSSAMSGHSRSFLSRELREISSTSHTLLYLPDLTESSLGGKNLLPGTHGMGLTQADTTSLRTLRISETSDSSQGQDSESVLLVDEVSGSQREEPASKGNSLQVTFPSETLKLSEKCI
Outline: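 Functional antagonism was measured as inhibition of PGE2-induced cAMP in cells transfected with rodent EP4 (mouse or rat). The value is expressed as pA2.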

[4] = molecular target: Prostaglandin E2 receptor EP4 subtype (Homo sapiens, UniProt P35408); assay: Displacement of [3H]PGE from human EP4 receptor expressed in HEK293 cell membranes
Prostaglandin E2 receptor EP4 subtype (Homo sapiens, UniProt P35408), sequence (P35408 whole entry): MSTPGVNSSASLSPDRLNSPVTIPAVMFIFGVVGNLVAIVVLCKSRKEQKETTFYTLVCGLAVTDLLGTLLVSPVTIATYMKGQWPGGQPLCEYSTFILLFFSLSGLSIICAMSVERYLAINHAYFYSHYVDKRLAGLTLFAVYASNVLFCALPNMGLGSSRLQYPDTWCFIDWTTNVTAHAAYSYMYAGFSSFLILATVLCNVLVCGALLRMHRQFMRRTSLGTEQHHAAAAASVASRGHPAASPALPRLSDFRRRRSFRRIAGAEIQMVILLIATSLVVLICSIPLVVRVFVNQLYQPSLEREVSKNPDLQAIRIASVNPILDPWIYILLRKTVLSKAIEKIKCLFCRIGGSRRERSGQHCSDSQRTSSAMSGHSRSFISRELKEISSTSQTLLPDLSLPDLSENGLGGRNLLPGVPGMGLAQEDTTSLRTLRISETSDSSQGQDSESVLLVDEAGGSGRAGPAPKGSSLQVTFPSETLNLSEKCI
Outline: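 Membrane binding assay using [3H]PGE2 with membranes from HEK-293 cells expressing human EP4. The value is expressed as Ki.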

[5] = AUC (0 to infinity) in Sprague-Dawley rat at 1 mg/kg, iv; type: ADME, organism-based; set-up: dose 1 mg/kg, route intravenous, time infinity; conditions: in vivo; outline: as §1
[6] = Solubility of the compound in pH 5.8 water for injection; type: physicochemical
[7] = Half life in hepatocytes (unknown origin); type: ADME, cell-based, Hepatocyte
[8] = Tmax in Sprague-Dawley rat at 1 mg/kg, po; type: ADME, organism-based; conditions: in vivo
Outline: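 Oral administration of the compound; Tmax is from plasma concentration–time profiles. Values are mean SD of N = 4 animals per species.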

[9] = Elimination half life in cynomolgus monkey at 1 mg/kg, iv; type: ADME, organism-based, Macaca fascicularis; conditions: in vivo, read-out: beta t1/2 (converted); outline: as §1
[10] = Elimination half life in Sprague-Dawley rat at 1 mg/kg, iv; type: ADME, organism-based; conditions: in vivo, read-out: beta t1/2 (converted); outline: as §1
[11] = molecular target: T2, Prostaglandin E2 receptor EP1 subtype (Homo sapiens, UniProt P34995); assay: Antagonist activity at human EP1 receptor
T2 sequence (P34995 whole entry): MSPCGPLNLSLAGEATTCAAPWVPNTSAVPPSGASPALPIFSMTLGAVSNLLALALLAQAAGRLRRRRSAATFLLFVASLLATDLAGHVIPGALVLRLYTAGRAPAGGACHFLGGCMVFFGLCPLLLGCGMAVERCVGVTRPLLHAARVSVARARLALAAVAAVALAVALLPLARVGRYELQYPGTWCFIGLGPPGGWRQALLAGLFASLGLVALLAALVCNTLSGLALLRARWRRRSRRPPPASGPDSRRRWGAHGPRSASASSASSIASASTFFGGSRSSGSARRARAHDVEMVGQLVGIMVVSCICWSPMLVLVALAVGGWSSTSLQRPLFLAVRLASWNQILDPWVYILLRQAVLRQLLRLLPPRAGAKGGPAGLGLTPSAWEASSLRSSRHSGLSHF

[12] = molecular target: Prostaglandin E2 receptor EP2 subtype (Homo sapiens, UniProt P43116); assay: Antagonist activity at human EP2 receptor
Prostaglandin E2 receptor EP2 subtype, sequence (P43116 whole entry): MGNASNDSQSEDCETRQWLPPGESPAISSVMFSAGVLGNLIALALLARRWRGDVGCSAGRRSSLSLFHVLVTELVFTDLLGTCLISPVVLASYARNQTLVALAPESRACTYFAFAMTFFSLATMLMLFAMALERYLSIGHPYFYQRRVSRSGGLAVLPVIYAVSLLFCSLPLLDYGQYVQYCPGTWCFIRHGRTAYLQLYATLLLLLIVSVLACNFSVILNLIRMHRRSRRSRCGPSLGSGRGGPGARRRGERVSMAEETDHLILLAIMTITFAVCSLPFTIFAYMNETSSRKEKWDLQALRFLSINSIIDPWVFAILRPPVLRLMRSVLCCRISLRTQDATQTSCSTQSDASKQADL

[13] = AUC (0 to infinity) in Sprague-Dawley rat at 1 mg/kg, po; type: ADME, organism-based; set-up: dose 1 mg/kg, route oral, time infinity; conditions: in vivo; outline: as §1
[14] = Cmax in Sprague-Dawley rat at 1 mg/kg, po; type: ADME, organism-based; set-up: dose 1 mg/kg, route oral; conditions: in vivo; outline: as §1
[15] = Oral bioavailability in Sprague-Dawley rat at 1 mg/kg; type: ADME, organism-based; conditions: in vivo; outline: as §1
[16] = Volume of distribution at steady state in Beagle dog at 1 mg/kg, iv; type: ADME, organism-based, Canis lupus familiaris; conditions: in vivo, read-out: Vdss
Outline: (§2)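 A single intravenous injection at 1 mg/kg was given. Plasma concentration–time data gave total clearance (CL_total, mL/min/kg) and steady-state volume of distribution (Vd_ss, L/kg). Values are mean SD of N = 4 animals per species.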

[17] = Solubility of the compound in pH 1.2 simulated gastric fluid; type: physicochemical
[18] = Lipophilicity, log D of the compound at pH 1.2; type: physicochemical; conditions: buffer
[19] = Apparent permeability from apical to basolateral side in human Caco2 cells; type: ADME, cell-based; conditions: Caco-2
Outline: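 Caco-2 monolayer permeability (Papp, apical to basolateral) was measured under constant pH, with the apical side at pH 6.5 and the basolateral side at pH 7.4.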

[20] = Volume of distribution at steady state in Sprague-Dawley rat at 1 mg/kg, iv; type: ADME, organism-based; conditions: in vivo, read-out: Vdss; outline: as §2
[21] = Lipophilicity, log D of the compound at pH 6.5; type: physicochemical; conditions: buffer
[22] = AUC (0 to infinity) in cynomolgus monkey at 1 mg/kg, iv; type: ADME, organism-based, Macaca fascicularis; set-up: dose 1 mg/kg, route intravenous, time infinity; conditions: in vivo; outline: as §1
[23] = Cmax in cynomolgus monkey at 1 mg/kg, po; type: ADME, organism-based, Macaca fascicularis; set-up: dose 1 mg/kg, route oral; conditions: in vivo; outline: as §1
Thromboxane A2 receptor = molecular target: T3, Thromboxane A2 receptor (Homo sapiens, UniProt P21731); assay: Antagonist activity at human platelet TP receptor
T3 sequence (P21731 whole entry): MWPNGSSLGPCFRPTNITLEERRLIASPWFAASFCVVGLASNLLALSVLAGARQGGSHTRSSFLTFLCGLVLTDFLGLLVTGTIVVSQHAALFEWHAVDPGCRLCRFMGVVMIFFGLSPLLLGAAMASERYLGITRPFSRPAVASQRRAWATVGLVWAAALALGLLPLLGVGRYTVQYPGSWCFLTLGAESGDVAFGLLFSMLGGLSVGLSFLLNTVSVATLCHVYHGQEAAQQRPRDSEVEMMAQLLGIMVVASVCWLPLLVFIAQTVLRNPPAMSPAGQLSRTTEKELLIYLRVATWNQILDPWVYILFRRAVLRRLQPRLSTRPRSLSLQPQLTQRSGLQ

[24] = molecular target: Prostaglandin E receptor 4 (Canis lupus familiaris, UniProt Q9TU16); assay: Antagonist activity at dog recombinant EP4 receptor
Prostaglandin E receptor 4, sequence (Q9TU16 whole entry): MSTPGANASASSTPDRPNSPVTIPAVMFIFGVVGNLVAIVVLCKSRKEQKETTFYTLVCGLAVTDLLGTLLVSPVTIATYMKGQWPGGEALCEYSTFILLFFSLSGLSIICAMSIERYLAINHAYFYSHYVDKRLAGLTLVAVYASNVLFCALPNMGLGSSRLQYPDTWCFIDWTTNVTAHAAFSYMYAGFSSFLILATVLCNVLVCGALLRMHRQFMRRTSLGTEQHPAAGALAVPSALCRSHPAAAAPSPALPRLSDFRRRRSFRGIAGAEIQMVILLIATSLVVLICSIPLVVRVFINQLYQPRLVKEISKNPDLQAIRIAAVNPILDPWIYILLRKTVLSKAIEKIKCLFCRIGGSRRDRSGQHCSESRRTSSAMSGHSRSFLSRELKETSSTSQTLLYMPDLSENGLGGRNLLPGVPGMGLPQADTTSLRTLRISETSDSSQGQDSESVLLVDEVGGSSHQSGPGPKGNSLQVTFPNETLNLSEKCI

[25] = Total clearance in cynomolgus monkey at 1 mg/kg, iv; type: ADME, organism-based, Macaca fascicularis; conditions: in vivo; outline: as §2
CYP1A = assay: Inhibition of CYP1A (unknown origin) at 1 uM relative to control; type: ADME; conditions: human
Outline: (§3)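 CYP1A, CYP2C9, CYP2C19, CYP2D6 and CYP3A activities were each tested with 1 µM test article. Results are given as percent inhibition of enzyme activity.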

[26] = Oral bioavailability in cynomolgus monkey at 1 mg/kg; type: ADME, organism-based, Macaca fascicularis; conditions: in vivo; outline: as §1
[27] = Elimination half life in Sprague-Dawley rat at 1 mg/kg, po; type: ADME, organism-based; conditions: in vivo, read-out: beta t1/2 (converted); outline: as §1
[28] = molecular target: Prostaglandin F2-alpha receptor (Homo sapiens, UniProt P43088); assay: Antagonist activity at human FP receptor
Prostaglandin F2-alpha receptor, sequence (P43088 whole entry): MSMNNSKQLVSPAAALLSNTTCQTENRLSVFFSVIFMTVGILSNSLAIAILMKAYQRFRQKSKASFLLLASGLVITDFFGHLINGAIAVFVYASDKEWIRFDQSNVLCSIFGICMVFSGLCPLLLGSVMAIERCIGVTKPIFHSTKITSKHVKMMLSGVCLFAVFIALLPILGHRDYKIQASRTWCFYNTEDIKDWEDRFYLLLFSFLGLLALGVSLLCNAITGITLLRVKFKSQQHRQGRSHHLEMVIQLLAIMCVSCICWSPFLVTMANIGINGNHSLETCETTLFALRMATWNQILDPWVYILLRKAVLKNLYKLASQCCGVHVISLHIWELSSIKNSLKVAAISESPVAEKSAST

CYP2C19 = CYP2C19 (Homo sapiens, UniProt P33261); assay: Inhibition of CYP2C19 (unknown origin) at 1 uM relative to control; type: ADME; outline: as §3
CYP2C19, sequence (P33261 whole entry): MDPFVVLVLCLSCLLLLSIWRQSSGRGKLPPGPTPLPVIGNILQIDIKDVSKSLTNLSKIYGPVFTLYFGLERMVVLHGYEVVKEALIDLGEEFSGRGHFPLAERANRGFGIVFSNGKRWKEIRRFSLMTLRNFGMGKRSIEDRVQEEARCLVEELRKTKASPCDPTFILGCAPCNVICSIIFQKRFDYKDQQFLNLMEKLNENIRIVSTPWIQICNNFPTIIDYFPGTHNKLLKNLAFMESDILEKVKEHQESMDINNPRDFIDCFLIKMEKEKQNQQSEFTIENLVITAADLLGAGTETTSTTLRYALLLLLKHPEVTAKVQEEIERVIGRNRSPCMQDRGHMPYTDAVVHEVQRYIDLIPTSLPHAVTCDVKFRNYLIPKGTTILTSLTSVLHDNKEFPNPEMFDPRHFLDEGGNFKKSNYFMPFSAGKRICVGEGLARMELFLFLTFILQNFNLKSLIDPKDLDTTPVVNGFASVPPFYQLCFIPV

[29] = molecular target: T1, Prostaglandin E2 receptor EP4 subtype; assay: Antagonist activity at rat recombinant EP4 receptor
[30] = Cmax in Beagle dog at 1 mg/kg, po; type: ADME, organism-based, Canis lupus familiaris; set-up: dose 1 mg/kg, route oral; conditions: in vivo; outline: as §1
[31] = Elimination half life in cynomolgus monkey at 1 mg/kg, po; type: ADME, organism-based, Macaca fascicularis; conditions: in vivo, read-out: beta t1/2 (converted); outline: as §1

C[C@H](NC(=O)c1cc(Cl)cnc1Oc1cccc(F)c1)c1ccc(C(=O)O)cc1
logD [1]: 0.7
bioavailability [2]: 80.6%
Kb [3]: 4.57 nM
IC50 [4]: 2.4 nM
Ki [4]: 0.97 nM
AUC(0-inf) [5]: 9620 ng·h/mL
solubility [6]: 4.3 µg/mL (≈ 10.4 µM)
half-life [7]: > 6 h
Tmax [8]: 0.75 h
half-life [9]: 14.5 h
half-life [10]: 4.59 h
IC50 [11]: > 20000 nM
Ki [11]: > 6000 nM
IC50 [12]: 1890 nM
Ki [12]: 1840 nM
AUC(0-inf) [13]: 7090 ng·h/mL
Cmax [14]: 994 ng/mL
bioavailability [15]: 73.6%
Vd [16]: 1.21 L/kg
solubility [17]: 0.29 µg/mL (≈ 0.699 µM)
logD [18]: 3.8
Papp A→B [19]: 20.1 ×10⁻⁶ cm/s
Vd [20]: 0.593 L/kg
logD [21]: 1.5
AUC(0-inf) [22]: 3390 ng·h/mL
Cmax [23]: 76 ng/mL
Ki (Thromboxane A2 receptor): > 6000 nM
Ki [24]: 38 nM
clearance [25]: 5.31 mL/min/kg
inhibition at 1 µM (CYP1A): < 5%
bioavailability [26]: 73.3%
half-life [27]: 3.71 h
Ki [28]: > 6000 nM
inhibition at 1 µM (CYP2C19): < 5%
Ki [29]: 6.1 nM
Cmax [30]: 1450 ng/mL
half-life [31]: 21.9 h
